Test results from article PMC11588060 (Proceedings of the National Academy of Sciences of the …, 2024).
Structures can show the parent of a compound that is named as a salt. Where two headings read alike, the source gives them in different places.

What was measured:
SfnG [1] = settings: cited from earlier work
MsuE = biological target: T1, MsuE (Pseudomonas fluorescens, UniProt Q3K9A2); assay: Fluorometric equilibrium titration of MsuE with oxidized FMN; type: binding
T1 sequence (Q3K9A2 1-187): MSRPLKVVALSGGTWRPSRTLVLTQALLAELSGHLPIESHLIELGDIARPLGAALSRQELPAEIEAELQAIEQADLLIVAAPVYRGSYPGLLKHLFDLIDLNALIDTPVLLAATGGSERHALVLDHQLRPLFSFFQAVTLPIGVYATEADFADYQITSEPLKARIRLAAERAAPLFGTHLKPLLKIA
In short: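 Recombinant P. fluorescens enzyme titrated at equilibrium with oxidized FMN, binding followed by intrinsic protein fluorescence on a spectrofluorometer. FMN range: 0.2 µM to 400 µM for MsuC and MsuD, 0.033 µM to 260 µM for MsuE. The fit gave KD, total enzyme and R2. Values are ±SD from three assay replicates.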

SfnG [2] = biological target: T2, SfnG (Pseudomonas fluorescens, UniProt Q3KC85); assay: Surface plasmon resonance flavin binding assay, SfnG captured on NTA sensor chip
T2 sequence (Q3KC85 1-364): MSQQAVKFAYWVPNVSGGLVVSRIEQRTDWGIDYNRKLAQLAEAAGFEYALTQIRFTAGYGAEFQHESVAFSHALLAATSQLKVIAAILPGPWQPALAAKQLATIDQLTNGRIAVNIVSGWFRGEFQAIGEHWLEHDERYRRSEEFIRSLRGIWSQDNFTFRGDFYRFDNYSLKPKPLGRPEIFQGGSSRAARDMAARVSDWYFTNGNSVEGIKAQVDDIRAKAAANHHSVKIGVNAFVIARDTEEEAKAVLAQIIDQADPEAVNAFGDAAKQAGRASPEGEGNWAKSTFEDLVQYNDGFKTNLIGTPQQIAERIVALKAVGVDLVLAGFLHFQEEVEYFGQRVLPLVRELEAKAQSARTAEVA

SsuD = settings: read-out: KD for FMN binding; E. coli SsuD; cited from earlier work
SfnG [3] = biological target: T2, SfnG; assay: Mixed dialkylsulfone monooxygenation endpoint assay; type: biochemical; settings: 1 mM substrate, 8 µM SfnG, 1 µM MsuE, 500 µM NADH, 2 µM FMN, 30 °C, 80 min

Question: For C[S+](C)[O-] [DMSO], which “SfnG activity against the compound” value (SfnG [1]) is on record?
Answer: Its value is “not active”.

Question: Which Kd (MsuE) does the source give for Cc1cc2nc3c(=O)[nH]c(=O)nc-3n(C[C@H](O)[C@H](O)[C@H](O)COP(=O)(O)O)c2cc1C [FMN, riboflavin 5´-monophosphate sodium salt] here?
Answer: The Kd was 0.54 ± 0.06 µM.

Question: What about the koff (SfnG [2]) of the same compound?
Answer: Its koff is 0.42 s⁻¹.

Question: What about the “fold decrease in KD by SPR with 1% (v/v) DMSO in the running buffer” value (SfnG [2]; FMN binding to SfnG, with 1% (v/v) DMSO versus without) of the same compound?
Answer: Its value is 2.7 fold.

Question: And the koff (SfnG [2]; read-out: koff rate constant with DMSO2 in the running buffer)?
Answer: Its koff is 0.00836 s⁻¹.

Question: What about the Kd (SsuD) of the same compound?
Answer: Its Kd is 10 µM.

Question: Which “product(s) of conversion by SfnG (1H NMR endpoint assay)” value (SfnG [3]) does the source give for CCS(=O)(=O)CC [diethylsulfone] here?
Answer: Its value is “ethanesulfinate”.
